Source: PubChem BioAssay (Sanford-Burnham Center for Chemical Genomics)
UBC13 polyUb: UBC13 polyubiquitin chain formation inhibitors, primary screen, biochemical, TR-FRET, uHTS; Ubiquitin-conjugating enzyme E2 N (Homo sapiens), P61088; inhibition, % at 20 µM; hit rate 0.47% among 330,000; AID 485273, 2010; in the data active means inhibition above about 45%, passing the limit was not always enough
Target sequence (P61088 whole entry, looked up): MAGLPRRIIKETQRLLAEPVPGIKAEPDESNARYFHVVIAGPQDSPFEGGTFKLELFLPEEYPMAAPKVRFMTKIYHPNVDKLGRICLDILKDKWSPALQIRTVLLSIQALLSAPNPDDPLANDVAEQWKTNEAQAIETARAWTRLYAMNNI
XBP1 UPR activ: activators of adaptive XBP1 UPR arm, primary screen, cell-based, CHO-XBP1 luciferase reporter, luminescence, uHTS; activation, % at 20 µM; hit rate 0.33% among 330,000; AID 463104, 2010; IRE1-XBP1 UPR activation; percent of tunicamycin response, DMSO as zero;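 active means versus positive control, 20 µM dose yields 30% or more activation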
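Material: CHO cell line with stable XBP1 luciferase reporter; buffer or medium: F12 medium containing 10% fetal bovine serum; compound: single point, 20 µM final compound, 1% DMSO; incubation: 6 h treatment, 37 °C; measured by: glow luminescence from Steady-Glo reagent; evaluation: activation, % of tunicamycin; control set: tunicamycin high, DMSO low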
Mdm2-MdmX inh: inhibitors of human Mdm2-MdmX association, primary screen, cell-based, luminescence, split luciferase, SaOS-2, uHTS; hit rate 3% among 330,000; SaOS-2 split-luciferase Mdm2/MdmX complementation; Protein Mdm4 (Homo sapiens) + E3 ubiquitin-protein ligase Mdm2 (Homo sapiens), …; inhibition, % at 8 µM;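 active means inhibition of at least 50% at 8 µM in the primary screen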
UPR CHOP act: activators of apoptotic CHOP UPR arm, primary screen, cell-based, CHO-CHOP luciferase reporter, luminescence, uHTS | UPR activation; percent of tunicamycin response over DMSO baseline | activation, % at 10 µM | AID 449763, 2010 | hit rate 0.34% among 330,000;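 active means at 10 µM dose, activation of 40% or more, normalized to positive control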
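Evaluation: % reporter activation, DMSO baseline versus tunicamycin full activation; System: CHO-CHOP luciferase reporter cell line; Input: 500 cells/well; Incubation: 6 h compound treatment, 37 °C; Measured by: Steady-Glo luciferase luminescence; Dosing: one dose, 10 µM in 0.5% DMSO; Buffer or medium: F12 medium, 10% FBS; Benchmarks: positive tunicamycin 10 µg/mL, negative DMSO alone.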
Apaf-1 inh: inhibitors of human Apaf-1 apoptosome, primary screen, biochemical, DEVD-Rh110 fluorescence, uHTS | Apoptotic protease-activating factor 1 (Homo sapiens), O14727 | hit rate 0.71% among 330,000 | reconstituted apoptosome caspase-3 activity | inhibition, % at 20 µM | AID 489030, 2010; active means inhibition of at least 40% at 20 µM
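System: Apoptosome proteins | Medium: Hepes pH 7.5 with detergent and BSA | Also added: Cytochrome c trigger plus (Z-DEVD)2-Rh110 caspase-3 substrate | Incubation: 30 min compound preincubation, 50 min activation, room temperature | Detection: Rhodamine 110 fluorescence at Ex 480/Em 540 nm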
Mdm2 MdmX conf: Mdm2-MdmX complex disruptors, retested hits, confirmation, luminescence, single concentration; shares compounds with Mdm2-MdmX inh; Mdm2-MdmX binding, luminescent assay; inhibition, % at 8 µM; hit rate 55% among 10,000; AID 489028, 2010; in the data active means inhibition above about 40%
Full FLuc ctr: full-length luciferase signal inhibition, confirmation, counter-screen for Mdm2/MdmX interaction inhibitor project, cell-based, single concentration, SaOS-2. shares compounds with Mdm2-MdmX inh. SaOS-2 full-length luciferase counterscreen, luminescence. inhibition, % at 8 µM. hit rate 77% among 6,200. AID 504607, 2011;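 active means mean inhibition at 8 µM reaching about 37%, which flags the compound as non-specific, limit read from the data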;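 further: p53-null SaOS-2 cells with luciferase driven by a doxycycline-inducible promoter; compound on cells about two nights before reading with doxycycline added after day one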
Numbers stand for hits; i = inactive; nt = no result given. In the library only some 4.1% were active in any assay of this set; here they are far more common.

SMILES	UBC13 polyUb	XBP1 UPR activ	Mdm2-MdmX inh	UPR CHOP act	Apaf-1 inh	Mdm2 MdmX conf	Full FLuc ctr
CCCC(=O)NC(c1ccc(Cl)cc1Cl)c1ccc2cccnc2c1O (configuration not stated)	i	i	81	i	i	85	55
S=C(Nc1cccc(Cl)c1)N(CCCN1CCCC1)Cc1cccn1Cc1ccc(Cl)cc1	i	i	62	i	i	i	nt
CCCCn1c(=O)nc2n(-c3ccccc3)c3ccccc3cc-2c1=O	i	i	i	i	i	nt	nt
COc1ccccc1CNC(=S)Nc1ccc2nc(N3CCN(C)CC3)cc(C)c2c1	i	i	54	i	i	50	61
O=C(c1nnsc1S(=O)c1ccc(Cl)cc1)N1CCOCC1 (configuration not stated)	i	i	99.2	i	i	94.2	53.4
O[C@@H]1CN(Cc2ccc(-n3cccn3)cc2)CC[C@H]1N1CCN(c2ccccc2F)CC1	i	i	i	i	i	nt	nt
Cc1cc(OCC(O)CNC(C)c2ccccc2)ccc1C(C)C (configuration not stated)	i	i	58.8	i	i	i	nt
CCC1CCCCN1CCCNC(=O)c1cc2c(=O)oc3ccc(C)cc3c2s1 (configuration not stated)	i	i	54	i	i	i	nt
CCN(C(=O)c1cc2c(=O)[nH]c3ccc(C)cc3c2s1)c1ccccc1C	i	i	57	i	i	i	nt
CC(=O)CC1OC(=O)C(Br)=C1NCc1ccccc1 (configuration not stated)	i	i	67	i	i	48	i
COC(=O)c1ccc(Cn2cc(C(F)(F)F)cc([N+](=O)[O-])c2=O)cc1	i	i	i	i	i	nt	nt
COc1cccc(N2CCN(c3ncnc4c3[nH]c3ccc(F)cc34)CC2C)c1 (configuration not stated)	i	i	98	i	i	100	i
COc1cccc2sc(Nc3nnc(-c4ccccc4Cl)o3)nc12	i	i	65.0	i	i	65.0	53.8
C=CCn1c(O)c(N=NC(=S)Nc2ccc(OC)c(Cl)c2)c2ccccc21	i	i	i	i	i	nt	nt
CC(C)(C)NC(=O)CN(C(=O)CN1C(=O)C(=O)c2ccccc21)C(C)(C)C	i	i	i	i	i	nt	nt
COC(=O)c1ccc(C2c3c(n[nH]c3C)C(=O)N2c2ccc(C)cc2)cc1 (configuration not stated)	i	i	74.0	i	i	47.4	43.4
Cc1ccc(OCCn2c(NC(=O)c3ccco3)nc3ccccc32)cc1	i	i	i	i	i	nt	nt
O=C(CCN1C(=O)/C(=C\c2ccc(F)cc2)SC1=S)Nc1ccc(O)cc1	i	i	i	i	i	nt	nt
Nc1nc(O)c(N=Nc2ccc(S(N)(=O)=O)cc2)c(=O)[nH]1	i	i	i	i	i	nt	nt
Cc1ccc2nc(SCc3cn4cccnc4n3)[nH]c2c1	i	i	i	i	i	nt	nt
CC(=O)N/C(=C/c1ccc([N+](=O)[O-])cc1)C(=O)O	i	i	i	i	i	nt	nt
O=C(c1ccc(Br)c(S(=O)(=O)N2CCCCC2)c1)N1CCCCC1	i	i	i	i	i	nt	nt
COc1cc(-c2nc3cnccn3c2Nc2ccc(C)cc2)ccc1O	i	i	69	i	i	i	nt
O=C(CCS(=O)(=O)Cc1ccccc1)Nc1nc2c(s1)CCCC2	i	i	56	i	i	63	61
